From ChEMBL document CHEMBL4138145, “Cyclic Cystine-Bridged Peptides from the Marine Sponge Clathria basilana Induce Apoptosis in Tumor Cells and Depolarize the Bacterial Cytoplasmic Membrane” (J Nat Prod, 2017)
The source made the active and inactive calls. Where a SMILES comes first, the peptide text is derived from it. Bridges are numbered along the chain shown (N, C = ends). [ ]: non-standard residue; d: D form. The star is where a group is joined. Ileψ(thiazoline)Cys = CC[C@H](C)[C@H](N)C1=N[C@H](C(=O)*)CS1; pGlu = O=C1CC[C@@H](C(=O)O)N1; dOrn = NCCC[C@@H](N)C(=O)O; X2 = C(=C\c1ccccc1)/N*; X4 = C(=C/c1ccccc1)/N*

Columns and labels:
[1] = test system: Bacillus subtilis; assay: Induction of DNA damage in Bacillus subtilis isolate 1S34 assessed as increase in yorB promoter activity at 5 ug after 14 to 18 hrs by beta-galactosidase reporter gene assay; assay type: functional, organism-based
How it was run: (§1)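 Agar-based β-galactosidase promoter-reporter assay. B. subtilis 1S34 grown to stationary phase in LB with spectinomycin 50 μg/mL, then set at 3 × 10^7 CFU/mL in LB soft agar (0.7%) containing X-Gal 150 μg/mL. Test compounds spotted at 20 nmol; reference antibiotics given on paper discs (5–30 μg). Plates read for promoter induction after 14–18 h at 30 °C.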

[2] = test system: Bacillus subtilis; assay: Induction of cell envelope stress in Bacillus subtilis isolate 1S34 assessed as increase in liaI promoter activity at 5 ug after 14 to 18 hrs by beta-galactosidase reporter gene assay; assay type: functional, organism-based; how it was run: as §1
[3] = test system: Bacillus subtilis; assay: Induction of cell envelope stress in Bacillus subtilis isolate 1S34 assessed as increase in ypuA promoter activity at 5 ug after 14 to 18 hrs by beta-galactosidase reporter gene assay; assay type: functional, organism-based; how it was run: as §1
[4] = test system: Bacillus subtilis; assay: Induction of translation arrest in Bacillus subtilis isolate 1S34 assessed as increase in bmrC promoter activity at 5 ug after 14 to 18 hrs by beta-galactosidase reporter gene assay; assay type: functional, organism-based
[5] = test system: Bacillus subtilis; assay: Induction of RNA damage in Bacillus subtilis isolate 1S34 assessed as increase in helD promoter activity at 5 ug after 14 to 18 hrs by beta-galactosidase reporter gene assay; assay type: functional, organism-based; how it was run: as §1
[6] = test system: Pseudomonas aeruginosa; assay: Antimicrobial activity against Pseudomonas aeruginosa after 16 to 20 hrs by broth micro dilution method; assay type: functional, organism-based
How it was run: (§2)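 Broth microdilution per CLSI in cation-adjusted Mueller-Hinton broth. Inoculum made by direct colony suspension, 5 × 10^5 CFU/mL final, added to serial 2-fold compound dilutions. Plates kept 16–20 h at 37 °C in ambient air. MIC is the lowest concentration with no visible growth. Strains are ATCC CLSI quality-control strains; A. baumannii 09987 is a Bonn clinical isolate.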

[7] = test system: Klebsiella pneumoniae; assay: Antimicrobial activity against Klebsiella pneumoniae after 16 to 20 hrs by broth micro dilution method; assay type: functional, organism-based; how it was run: as §2
[8] = test system: A2780; assay: Cytotoxicity against human A2780 cells assessed as reduction in cell viability up to 10 uM after 72 hrs by MTT assay; assay type: functional, cell-based
How it was run: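 A2780 ovarian carcinoma cells were grown in RPMI-1640 with 10% FBS, penicillin and streptomycin, about 9000 cells/well, preincubated overnight. Increasing compound concentrations were applied for 72 h, then MTT was added. Absorbance read at 544 nm minus the 690 nm reference.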

[9] = test system: Klebsiella aerogenes; assay: Antimicrobial activity against Enterobacter aerogenes after 16 to 20 hrs by broth micro dilution method; assay type: functional, organism-based; how it was run: as §2
[10] = test system: Escherichia coli; assay: Antimicrobial activity against Escherichia coli after 16 to 20 hrs by broth micro dilution method; assay type: functional, organism-based; how it was run: as §2
[11] = species: Homo sapiens; assay: Cytotoxicity against human Jurkat 16 cells assessed as reduction in cell viability up to 10 uM after 24 hrs by MTT assay; assay type: functional, cell-based
How it was run: (§3)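 Suspension cells at 5 × 10^5 cells/mL, exposed 24 h to varying compound concentrations; 0.1% v/v DMSO as negative control. MTT added to 1 mg/mL final for 60 min, cells pelleted, formazan extracted in DMSO for 25 min at rt, A570 read with 650 nm reference. Viability relative to DMSO set at 100%; IC50 from fitted curves.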

[12] = test system: Ramos; assay: Cytotoxicity against human Ramos cells assessed as reduction in cell viability up to 10 uM after 24 hrs by MTT assay; assay type: functional, cell-based; how it was run: as §3
[13] = test system: Acinetobacter baumannii; assay: Antimicrobial activity against Acinetobacter baumannii isolate 09987 after 16 to 20 hrs by broth micro dilution method; assay type: functional, organism-based; how it was run: as §2
[14] = test system: Mycobacterium tuberculosis; assay: Antimicrobial activity against Mycobacterium tuberculosis H37Rv up to 100 uM after 5 days by resazurin dye based assay; assay type: functional, organism-based
How it was run: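 M. tuberculosis H37Rv was grown aerobically at 37 °C in Middlebrook 7H9 with ADS enrichment, 0.5% glycerol and 0.05% tyloxapol, then precultured to log phase (OD600 0.5−1). Cells were seeded at 1 × 10^5 per well on 2-fold dilutions over 100−0.78 μM and held 5 days at 37 °C. Resazurin was added for 16 h at ambient temperature, then cells were formalin-fixed and fluorescence read (ex 540, em 590 nm). Growth is relative to rifampicin (0%) and DMSO (100%).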

[15] = test system: NOMO-1; assay: Cytotoxicity against human NOMO1 cells assessed as reduction in cell viability up to 10 uM after 24 hrs by MTT assay; assay type: functional, cell-based; how it was run: as §3
[16] = test system: HL-60; assay: Cytotoxicity against human HL60 cells assessed as reduction in cell viability up to 10 uM after 24 hrs by MTT assay; assay type: functional, cell-based; how it was run: as §3
[17] = test system: Bacillus subtilis; assay: Induction of RNA damage in Bacillus subtilis isolate 1S34 assessed as increase in helD promoter activity at 30 ug after 14 to 18 hrs by beta-galactosidase reporter gene assay; assay type: functional, organism-based
How it was run: (§4)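 B. subtilis 1S34 β-galactosidase promoter reporters were grown in LB with spectinomycin (50 μg/mL) to stationary phase. Cells were set at 3 × 10^7 CFU/mL in LB soft agar (0.7%) containing X-Gal (150 μg/mL). Test compounds were spotted on the plates, with reference antibiotic discs as positive controls. Plates were incubated 14−18 h at 30 °C and read for promoter induction (blue colour).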

[18] = test system: Bacillus subtilis; assay: Induction of translation arrest in Bacillus subtilis isolate 1S34 assessed as increase in bmrC promoter activity at 30 ug after 14 to 18 hrs by beta-galactosidase reporter gene assay; assay type: functional, organism-based
How it was run: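 The bmrC promoter reporter in B. subtilis 1S34 was embedded at 3 × 10^7 CFU/mL in Belitzky minimal medium soft agar containing X-Gal (150 μg/mL). Test compounds were spotted, with reference antibiotic discs as positive controls. Plates were incubated at 37 °C and read for promoter-driven β-galactosidase induction.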

[19] = test system: Bacillus subtilis; assay: Induction of cell envelope stress in Bacillus subtilis isolate 1S34 assessed as increase in liaI promoter activity at 30 ug after 14 to 18 hrs by beta-galactosidase reporter gene assay; assay type: functional, organism-based; how it was run: as §4
[20] = test system: Bacillus subtilis; assay: Induction of DNA damage in Bacillus subtilis isolate 1S34 assessed as increase in yorB promoter activity at 30 ug after 14 to 18 hrs by beta-galactosidase reporter gene assay; assay type: functional, organism-based; how it was run: as §4
[21] = test system: Bacillus subtilis; assay: Induction of cell envelope stress in Bacillus subtilis isolate 1S34 assessed as increase in ypuA promoter activity at 30 ug after 14 to 18 hrs by beta-galactosidase reporter gene assay; assay type: functional, organism-based; how it was run: as §4
[22] = test system: Bacillus subtilis; assay: Induction of RNA damage in Bacillus subtilis isolate 1S34 assessed as increase in helD promoter activity at 10 ug after 14 to 18 hrs by beta-galactosidase reporter gene assay; assay type: functional, organism-based; how it was run: as §1
[23] = test system: Bacillus subtilis; assay: Induction of translation arrest in Bacillus subtilis isolate 1S34 assessed as increase in bmrC promoter activity at 10 ug after 14 to 18 hrs by beta-galactosidase reporter gene assay; assay type: functional, organism-based
[24] = test system: Bacillus subtilis; assay: Induction of cell envelope stress in Bacillus subtilis isolate 1S34 assessed as increase in liaI promoter activity at 10 ug after 14 to 18 hrs by beta-galactosidase reporter gene assay; assay type: functional, organism-based; how it was run: as §1
[25] = test system: Bacillus subtilis; assay: Induction of cell envelope stress in Bacillus subtilis isolate 1S34 assessed as increase in ypuA promoter activity at 10 ug after 14 to 18 hrs by beta-galactosidase reporter gene assay; assay type: functional, organism-based; how it was run: as §1
[26] = test system: Bacillus subtilis; assay: Induction of DNA damage in Bacillus subtilis isolate 1S34 assessed as increase in yorB promoter activity at 10 ug after 14 to 18 hrs by beta-galactosidase reporter gene assay; assay type: functional, organism-based; how it was run: as §1

Measured: Activity

O=C(O)c1cn(C2CC2)c2cc(N3CCNCC3)c(F)cc2c1=O
active: [1] | [2] | [3] | [4] | [5]

CC[C@H](C)[C@H](NC(=O)[C@@H]1CCC(=O)N1)C(=O)N[C@@H](CC(C)C)C(=O)N[C@H]1CSSC[C@@H](C(=O)N/C=C/c2ccccc2)NC(=O)[C@H](Cc2ccccc2)NC(=O)[C@@H]2CCCN2C(=O)[C@@H]2CCCN2C1=O ([pGlu]ILCPPFC-X2; disulfide 4-8)
inactive: [6] | [7] | [8] | [9] | [10] | [11] | [12] | [13] | [14] | [15] | [16]

CO[C@H]1/C=C/O[C@@]2(C)Oc3c(C)c(O)c4c(O)c(c(/C=N/N5CCN(C)CC5)c(O)c4c3C2=O)NC(=O)/C(C)=C\C=C\[C@H](C)[C@H](O)[C@@H](C)[C@@H](O)[C@@H](C)[C@H](OC(C)=O)[C@@H]1C
active: [17] | [18] | [19] | [20] | [21]

CC[C@H](C)[C@H](NC(=O)[C@@H]1CCC(=O)N1)C(=O)N[C@@H](CC(C)C)C(=O)N[C@H]1CSSC[C@@H](C(=O)N/C=C\c2ccccc2)NC(=O)[C@H](Cc2ccccc2)NC(=O)[C@@H]2CCCN2C(=O)[C@@H]2CCCN2C1=O ([pGlu]ILCPPFC-X4; disulfide 4-8)
inactive: [8] | [11] | [12] | [15] | [16]

CC(C)[C@H](N)C(=O)N/C=C/c1ccccc1
inactive: [6] | [7] | [8] | [9] | [10] | [11] | [12] | [13] | [14] | [15] | [16]

O=C(N[C@H](CO)[C@H](O)c1ccc([N+](=O)[O-])cc1)C(Cl)Cl
active: [22] | [23] | [24] | [25] | [26]

CC(C)C[C@@H]1NC(=O)[C@@H]2CCCN2C(=O)[C@@H]2CCCN2C(=O)[C@@H](NC(=O)[C@@H]2CCC(=O)N2)CSSC[C@@H](C(=O)N2CCC[C@H]2C(N)=O)NC1=O ([pGlu]CPPLCP-NH2; disulfide 2-6)
inactive: [6] | [7] | [8] | [9] | [10] | [11] | [12] | [13] | [14] | [15] | [16]

CC[C@H](C)[C@H](N)C1=N[C@H](C(=O)N[C@@H](CC(C)C)C(=O)N[C@H](CCC(=O)O)C(=O)N[C@H](C(=O)N[C@H]2CCCCNC(=O)[C@H](CC(N)=O)NC(=O)[C@@H](CC(=O)O)NC(=O)[C@H](Cc3cnc[nH]3)NC(=O)[C@@H](Cc3ccccc3)NC(=O)[C@H]([C@@H](C)CC)NC(=O)[C@@H](CCCN)NC2=O)[C@@H](C)CC)CS1 ({Ileψ(thiazoline)Cys}-L[dE]IK[dOrn]I[dF]H[dD]N; lactam 4-C)
active: [22] | [23] | [24] | [25] | [26]

CN[C@H](CC(C)C)C(=O)N[C@H]1C(=O)N[C@@H](CC(N)=O)C(=O)N[C@H]2C(=O)N[C@H]3C(=O)N[C@H](C(=O)N[C@H](C(=O)O)c4cc(O)cc(O)c4-c4cc3ccc4O)[C@H](O)c3ccc(c(Cl)c3)Oc3cc2cc(c3O[C@@H]2O[C@H](CO)[C@@H](O)[C@H](O)[C@H]2O[C@H]2C[C@](C)(N)[C@H](O)[C@H](C)O2)Oc2ccc(cc2Cl)[C@H]1O
active: [17] | [18] | [19] | [20] | [21]
